Laboratory results: ChEMBL document CHEMBL4393672, “High affinity CXCR4 inhibitors generated by linking low affinity peptides” (Eur J Med Chem, 2019)
Activity calls are given as the source filed them. The rule behind the calls is not given here. Residues, ends and D or L forms follow the SMILES beside them.

Tests used:
[1] = molecular target: T1, C-X-C chemokine receptor type 4 (Homo sapiens, UniProt P61073); assay: Competitive binding affinity to CXCR4 in human SupT1 cells incubated for 40 mins by 12G5 antibody based fluorescence analysis; format: cell-based
T1 sequence (P61073 whole entry): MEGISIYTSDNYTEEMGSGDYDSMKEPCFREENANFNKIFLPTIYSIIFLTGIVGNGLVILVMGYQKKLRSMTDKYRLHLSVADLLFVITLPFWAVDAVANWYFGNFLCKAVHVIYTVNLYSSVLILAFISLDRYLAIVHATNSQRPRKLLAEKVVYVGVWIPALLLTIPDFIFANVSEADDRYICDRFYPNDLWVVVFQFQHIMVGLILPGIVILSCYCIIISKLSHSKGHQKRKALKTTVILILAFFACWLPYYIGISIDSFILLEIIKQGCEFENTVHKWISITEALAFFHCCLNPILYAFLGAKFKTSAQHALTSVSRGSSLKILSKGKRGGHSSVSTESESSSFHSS

[2] = molecular target: T1, C-X-C chemokine receptor type 4; assay: Competitive binding affinity to CXCR4 receptor (unknown origin) expressed in CHO cells incubated for 40 mins by 12G5 antibody based fluorescence analysis; format: cell-based
[3] = molecular target: T1, C-X-C chemokine receptor type 4; assay: Inhibition of N-terminal flag-tagged CXCR4 (unknown origin) internalization expressed in CHO cells incubated for 45 mins and measured after 1 hr by FITC-labeled anti-flag antibody based fluorescence analysis
[4] = system: Human immunodeficiency virus 1; assay: Antiviral activity against Human immunodeficiency virus 1 NL4-3 infected in human PBMC cells assessed as reduction in intracellular p24 level at 100 nM preincubated with cells 2 hrs followed by viral infection and measured after 24 hrs by ELISA; format: functional
Procedure, shortened: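 PBMCs from healthy donors (2.5×10^6 cells/mL) were exposed to compound for 2 h, washed, and infected with HIV-1 NL4-3 at MOI 0.02 for 2 h at 37°C. Cells were washed, resuspended in complete medium and incubated 24 h. Cells were then lysed with protease inhibitor, and intracellular p24 was quantified by ELISA.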

[5] = Stability of compound in water assessed as compound remaining at 1mM at 37 degC after 48 hrs by HPLC analysis relative to control; format: physicochemical; details: read-out: Stability
[6] = molecular target: T1, C-X-C chemokine receptor type 4; assay: Antagonist activity at CXCR4 receptor in human SupT1 cells assessed as inhibition of SDF-1alpha-induced calcium release at 1 uM preincubated for 2 to 3 mins followed by SDF-1alpha addition by Fluo-4AM dye based fluorescence assay relative to control; format: functional, cell-based
Procedure, shortened: (§1)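 SupT1 cells loaded with Fluo-4AM (2 µM) plus probenecid (5 µM) for 30 min at 37°C in HBSS/20 mM HEPES, washed; 1×10⁶ cells/mL exposed to compound 2–3 min, then stimulated with 50 nM SDF-1α; fluorescence read at […]/510em.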

[7] = molecular target: T1, C-X-C chemokine receptor type 4; assay: Antagonist activity at CXCR4 receptor in human SupT1 cells assessed as inhibition of SDF-1alpha-induced calcium release preincubated for 2 to 3 mins followed by SDF-1alpha addition by Fluo-4AM dye based fluorescence assay; format: functional, cell-based; procedure, shortened: as §1
[8] = system: C-X-C chemokine receptor type 4 (Homo sapiens), P61073 [Y45A]; assay: Competitive binding affinity to CXCR4 Y45A mutant (unknown origin) expressed in CHO cells at 200 nM incubated for 30 mins by 12G5 antibody based fluorescence analysis; format: cell-based
C-X-C chemokine receptor type 4 (Homo sapiens), P61073 [Y45A], sequence (P61073 whole entry Y45A): as the sequence (P61073 whole entry) above, with Y45A counted along it
Procedure, shortened: (§2)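 Wild-type or mutant CXCR4 cells (5×10⁵/well) incubated with single 200 nM concentration in FACS buffer (0.5% BSA, 0.05% azide in PBS) plus 12G5 anti-CD184 antibody, 30 min on ice; washed, FITC anti-mouse IgG 30 min on ice; fluorescence 485ex/528em; duplicates, ≥3 independent experiments, normalized as percent of control.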

[9] = system: C-X-C chemokine receptor type 4 (Homo sapiens), P61073 [W94A]; assay: Competitive binding affinity at CXCR4 W94A mutant (unknown origin) expressed in CHO cells at 200 nM incubated for 30 mins by 12G5 antibody based fluorescence analysis; format: cell-based; procedure, shortened: as §2
C-X-C chemokine receptor type 4 (Homo sapiens), P61073 [W94A], sequence (P61073 whole entry W94A): as the sequence (P61073 whole entry) above, with W94A counted along it

[10] = system: C-X-C chemokine receptor type 4 (Homo sapiens), P61073 [D97A]; assay: Binding affinity to CXCR4 D97A mutant (unknown origin) expresssed in CHO cells at 200 nM incubated for 30 mins by 12G5 antibody based fluorescence analysis; format: cell-based; procedure, shortened: as §2
C-X-C chemokine receptor type 4 (Homo sapiens), P61073 [D97A], sequence (P61073 whole entry D97A): as the sequence (P61073 whole entry) above, with D97A counted along it

[11] = system: C-X-C chemokine receptor type 4 (Homo sapiens), P61073 [W195A]; assay: Competitive binding affinity to CXCR4 W195A mutant (unknown origin) expresssed in CHO cells at 200 nM incubated for 30 mins by 12G5 antibody based fluorescence analysis; format: cell-based; procedure, shortened: as §2
C-X-C chemokine receptor type 4 (Homo sapiens), P61073 [W195A], sequence (P61073 whole entry W195A): as the sequence (P61073 whole entry) above, with W195A counted along it

[12] = system: C-X-C chemokine receptor type 4 (Homo sapiens), P61073 [Y116A]; assay: Competitive binding affinity at CXCR4 Y116A mutant (unknown origin) expressed in CHO cells at 200 nM incubated for 30 mins by 12G5 antibody based fluorescence analysis; format: cell-based; procedure, shortened: as §2
C-X-C chemokine receptor type 4 (Homo sapiens), P61073 [Y116A], sequence (P61073 whole entry Y116A): as the sequence (P61073 whole entry) above, with Y116A counted along it

[13] = system: C-X-C chemokine receptor type 4 (Homo sapiens), P61073 [D262N]; assay: Binding affinity to CXCR4 D262N mutant (unknown origin) expresssed in CHO cells at 200 nM incubated for 30 mins by 12G5 antibody based fluorescence analysis; format: cell-based; procedure, shortened: as §2
C-X-C chemokine receptor type 4 (Homo sapiens), P61073 [D262N], sequence (P61073 whole entry D262N): as the sequence (P61073 whole entry) above, with D262N counted along it

[14] = system: C-X-C chemokine receptor type 4 (Homo sapiens), P61073 [E288Q]; assay: Binding affinity to CXCR4 E288Q mutant (unknown origin) expresssed in CHO cells at 200 nM incubated for 30 mins by 12G5 antibody based fluorescence analysis; format: cell-based; procedure, shortened: as §2
C-X-C chemokine receptor type 4 (Homo sapiens), P61073 [E288Q], sequence (P61073 whole entry E288Q): as the sequence (P61073 whole entry) above, with E288Q counted along it

[15] = system: Human immunodeficiency virus 1; assay: Antiviral activity against Human immunodeficiency virus 1 NL4-3 infected in human PBMC cells assessed as inhibition of extracellular p24 level preincubated with cells for 2 hrs followed by viral infection for 2 hrs and measured after 5 days by ELISA

With `CC(C)C[C@@H](N)C(=O)NCC(=O)N[C@H](C)C(=O)N[C@H](CO)C(=O)N[C@H](Cc1c[nH]c2ccccc12)C(=O)N[C@H](Cc1cnc[nH]1)C(=O)N[C@H](CCCNC(=N)N)C(=O)N1CCC[C@@H]1C(=O)N[C@H](CC(=O)O)C(=O)N[C@H](CCCCN)C(=O)N[C@H](CS)C(=O)N[C@H](CS)C(=O)N[C@H](CC(C)C)C(=O)NCC(=O)N[C@H](Cc1ccc(O)cc1)C(=O)N[C@H](CCC(N)=O)C(=O)N[C@H](CCCCN)C(=O)N[C@H](CCCNC(=N)N)C(=O)N1CCC[C@@H]1C(=O)N[C@H](CC(C)C)C(=O)N1CCC[C@@H]1C(=O)NCCCCCC(=O)N[C@@H](CCCCN)C(=O)N[C@H](CCCCN)C(=O)N[C@H](CCCNC(=N)N)C(=O)N[C@H](Cc1ccccc1)C(=O)N[C@H](Cc1ccccc1)C(=O)N[C@H](CC(=O)O)C(=O)NCC(=O)N[C@H](CC(C)C)C(=O)N[C@H](CC(C)C)C(N)=O` the IC50 [1] was 0.193 µM.

`CC[C@H](C)[C@H](NC(=O)[C@H](CC(=O)O)NC(=O)CNC(=O)[C@H](CCCCN)NC(=O)[C@H](CCCNC(=N)N)NC(=O)[C@H](CCCCN)NC(=O)CCCCCN)C(=O)N[C@@H](CCCNC(=N)N)C(=O)N[C@@H](CCC(N)=O)C(=O)N[C@@H](C)C(=O)N[C@@H](Cc1cnc[nH]1)C(=O)N[C@@H](CS)C(N)=O` (HELM PEPTIDE1{[NCCCCCC(=O)[*:2]].K.R.K.G.D.I.R.Q.A.H.C.[am]}$$$$V2.0) gave an IC50 [2] of over 50 µM and an IC50 [1] of over 50 µM.

In the case of `CC[C@H](C)[C@H](NC(=O)[C@H](CC(=O)O)NC(=O)CNC(=O)[C@H](CCCCN)NC(=O)[C@H](CCCNC(=N)N)NC(=O)[C@H](CCCCN)NC(=O)CCCCCNC(=O)[C@@H](CCCNC(=N)N)NC(=O)[C@@H](CCCCN)NC(=O)[C@@H](CCCCN)NC(=O)[C@@H](CC(=O)O)NC(=O)[C@H]1CCCN1C(=O)[C@@H](CCCNC(=N)N)NC(=O)[C@@H](Cc1cnc[nH]1)NC(=O)[C@@H](Cc1c[nH]c2ccccc12)NC(=O)[C@@H](CO)NC(=O)[C@@H](C)NC(=O)CNC(=O)[C@H](N)CC(C)C)C(=O)N[C@@H](CCCNC(=N)N)C(=O)N[C@@H](CCC(N)=O)C(=O)N[C@@H](C)C(=O)N[C@@H](Cc1cnc[nH]1)C(=O)N[C@@H](CS)C(N)=O`, the Activity [3] is reported as “inactive”, the inhibition [4] is reported as “Active” and the remaining at 48 h, 1000 µM [5] is reported as 95%. The inhibition [6] was 100% and the inhibition [7] was “Dose-dependent effect”.

With `CC(C)C[C@@H](N)C(=O)NCC(=O)N[C@H](C)C(=O)N[C@H](CO)C(=O)N[C@H](Cc1c[nH]c2ccccc12)C(=O)N[C@H](Cc1cnc[nH]1)C(=O)N[C@H](CCCNC(=N)N)C(=O)N1CCC[C@@H]1C(=O)N[C@H](CC(=O)O)C(=O)N[C@H](CCCCN)C(N)=O` (HELM PEPTIDE1{[dL].G.[dA].[dS].[dW].[dH].[dR].[dP].[dD].[dK].[am]}$$$$V2.0) the Activity [8] was “Active”, the Activity [9] was “Active” and the inhibition [4] was “inactive”. The Activity [10] was “inactive”, the Activity [11] was “inactive” and the Activity [12] was “Active”. The Activity [13] was “inactive”, the Activity [14] was “inactive” and the inhibition [15] was “inactive”.
